Each compound was assayed on E. coli BW25113 wild type growth inhibition, OD615 (assay: growth inhibition of wild-type E. coli, dose response, BW25113 wild type, OD615 (AID 638)).
Summary of the method: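 Assay system: E. coli BW25113 wild type; buffer or medium: Kanamycin-supplemented LB broth; signal: optical density (absorbance) at 615 nm; controls: chloramphenicol 30 µM control; doses: compound concentration series; times: bacterial exposure to compound 20 h at 37 °C; evaluation: IC50 from 4-parameter logistic, bounds fixed 0–100%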

For `CCSc1nnc(NC(=O)c2ccccn2)s1`, which IC50 is on record?
The IC50 was 92.8 µM.

`CCn1cc(C(=O)Nc2nncs2)c(=O)c2cc(F)c(N3CCN(C(=O)c4ccco4)CC3)cc21` was tested. Which IC50 did it give?
The IC50 was 75.6 µM.

Which IC50 does the source give for `NC1C2CN(c3nc4c(cc3F)c(=O)c(C(=O)O)cn4-c3ccc(F)cc3F)CC12` (centres undefined) here?
Its IC50 is less than 0.195 µM.

How did the IC50 turn out when `c1ccc(-c2cccc(-c3ccccn3)n2)nc1` was run?
Its IC50 is 66.8 µM.

`COc1cccc(C(=O)Nc2nnc(-c3cccs3)o2)c1` was tested. Which IC50 did it give?
Its IC50 is 79.6 µM.

Which IC50 does the source give for `CCn1cc(C(=O)O)c(=O)c2cc(F)c(N3CCN(C(=O)Nc4ccccc4)CC3)cc21` here?
The IC50 was 2.28 µM.

`Cc1ccsc1C(=O)Nc1nnc(-c2ccco2)o1` was tested. Which IC50 did it give?
Its IC50 is 60.3 µM.

`CC(=O)c1c(C)n([O-])c2ccccc2[n+]1=O` was tested. Which IC50 did it give?
The IC50 was 19.5 µM.

For `CN(C)[C@@H]1C(=O)C(C(N)=O)=C(O)[C@@]2(O)C(=O)C3=C(O)c4c(O)ccc(Cl)c4[C@@H](O)[C@H]3C[C@@H]12`, which IC50 is on record?
Its IC50 is 0.609 µM.

With `C=CCNc1ncnc2c1[nH]c1ccc(C)cc12` as the compound, how does the IC50 read?
Its IC50 is 35.4 µM.

With `O=S1(=O)Nc2c(ccc3cccnc23)-c2ccccc21` as the compound, how does the IC50 read?
Its IC50 is 26.8 µM.

How did the IC50 turn out when `O=C(Nc1nnc(-c2ccccc2)o1)c1ccc(Cl)cc1` was run?
Its IC50 is 102 µM.

`CN1CCN(c2c(F)cc3c(=O)c(C(=O)O)cn4c3c2SCC4)CC1` was tested. Which IC50 did it give?
Its IC50 is 1.1 µM.

For `CO[C@@]1(NC(=O)Cc2cccs2)C(=O)N2C(C(=O)O)=C(COC(N)=O)CS[C@@H]21`, which IC50 is on record?
The IC50 was 7.91 µM.

How did the IC50 turn out when `CC(=O)OCC1=C(C(=O)O)N2C(=O)[C@@H](NC(=O)Cc3cccs3)[C@H]2SC1` was run?
The IC50 was 10.6 µM.

How did the IC50 turn out when `N#Cc1ccc(NC(=O)Nc2ccc(Cl)cc2)cc1` was run?
The IC50 was 49.2 µM.

For `O=c1ccsn1Cc1ccccc1`, which IC50 is on record?
Its IC50 is 23.6 µM.

Which IC50 does the source give for `CCC(=O)N1CCN(c2cc3c(cc2F)c(=O)c(C(=O)O)cn3CC)CC1` here?
Its IC50 is 3.16 µM.

`COc1c(N2CCNC(C)C2)c(F)cc2c(=O)c(C(=O)O)cn(C3CC3)c12` (centres undefined) was tested. Which IC50 did it give?
The IC50 was less than 0.195 µM.

`COc1cc(Cc2cnc(N)nc2N)cc(OC)c1OC` was tested. Which IC50 did it give?
Its IC50 is 0.688 µM.

For `CCn1cc(C(=O)NCc2ccc3c(c2)OCO3)c(=O)c2cc(F)c(N3CCN(C)CC3)cc21`, which IC50 is on record?
The IC50 was 28.2 µM.

For `Oc1c(CN2CCCCC2)cc(Br)c2cccnc12`, which IC50 is on record?
Its IC50 is 61.3 µM.

For `O=C(Nc1cccc(Cl)c1)Nc1nccs1`, which IC50 is on record?
Its IC50 is 96.1 µM.

`CCCCOc1ccc(NC2=NC3(CCCCC3)N=C(N)N2)cc1` was tested. Which IC50 did it give?
Its IC50 is 89 µM.
